An excerpt weighted towards active compounds, which were near 2.2% of everything screened.
DNMT1 block: inhibitors of human DNMT1; P26358; 360,000 tested, 0.83% active; DNMT1 molecular beacon, Hinp1I cleavage, fluorescence; AID 588458; inhibition (reported as % activation of signal), % at 10 µM; in the data active = inhibition above about 50%
LMPTP inh: blocks human LMPTP phosphatase | P24666 | recombinant LMPTP-A, OMFP fluorogenic substrate, fluorescence intensity | inhibition, % at 20 µM | 360,000 tested, 0.22% active | AID 651560;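 active = compounds that cut the enzyme signal by at least half of the control window in the single-dose screen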;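 note: plate controls were DMSO wells with enzyme plus substrate for no effect and substrate without enzyme for full effect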
Target sequence (P24666 whole entry, looked up): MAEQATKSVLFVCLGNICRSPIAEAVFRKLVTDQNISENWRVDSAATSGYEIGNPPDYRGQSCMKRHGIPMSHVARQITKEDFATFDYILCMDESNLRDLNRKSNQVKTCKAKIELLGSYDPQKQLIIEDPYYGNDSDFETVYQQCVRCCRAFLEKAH
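Test system – LMPTP-A phosphatase enzyme · Quantity – 0.625 nM LMPTP-A final · Reagent – OMFP substrate, 400 µM final · Dosing – one test concentration per compound, 20 µM, with 3% DMSO overall · Timing – 50 min enzyme reaction at room temperature, protected from light · Detection – fluorescence intensity · Controls – substrate-only low control, DMSO enzyme-plus-substrate high control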
SUMO1 PPI mod: SUMO1-SIM interaction modulation. SUMO1 binding to a labelled peptide, TR-FRET, 1 h. inhibition, % at 20 µM. 360,000 tested, 0.33% active. AID 602429; in the data active = inhibition above about 37%
Target sequence (P63165 whole entry, looked up): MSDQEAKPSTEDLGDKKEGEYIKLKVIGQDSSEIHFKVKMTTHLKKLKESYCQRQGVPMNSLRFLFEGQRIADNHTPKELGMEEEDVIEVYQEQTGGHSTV
GRK2 aptamer HTS: human GRK2 inhibition via aptamer displacement; P25098; bead flow cytometry, FAM-aptamer displacement from GRK2; inhibition of aptamer binding, % at 10 µM; 330,000 tested, 0.59% active;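 active = inhibition of aptamer binding above 40%, roughly 3 SD of noise, on plates passing a quality check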;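 note: median bead fluorescence of bound FAM aptamer so fluorescent compounds give negative values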
STEP block: blocks human striatal-enriched tyrosine phosphatase | P54829 | recombinant STEP, OMFP fluorogenic substrate, fluorescence | inhibition, % at 20 µM | 360,000 tested, 0.25% active | AID 588621;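 active = inhibition at 20 µM, scaled per plate between control wells, above about 37%, limit read from the data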;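 note: 0% = DMSO with enzyme and substrate and 100% = substrate only without enzyme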
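System: STEP (striatal-enriched tyrosine phosphatase) enzyme, cell-free; medium: Bis-Tris pH 6.0 buffer with DTT, detergent; dosing: 20 µM, 1% DMSO; times: reaction 20 min, ambient temperature; detection: fluorescence, 480/540 nm; read-out basis: normalized % inhibition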
Scp1 inh: blocks human Scp-1 phosphatase activity; Q9GZU7; Recombinant Scp1, phosphopeptide, malachite green phosphate absorbance; inhibition, % at 20 µM; 340,000 tested, 0.88% active; AID 493091;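 active = inhibition above about 50% at 20 µM, limit read from the data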;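 note: plate controls were DMSO wells with enzyme for no effect and wells lacking enzyme for full effect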
Target sequence (Q9GZU7 76-261 limits assumed): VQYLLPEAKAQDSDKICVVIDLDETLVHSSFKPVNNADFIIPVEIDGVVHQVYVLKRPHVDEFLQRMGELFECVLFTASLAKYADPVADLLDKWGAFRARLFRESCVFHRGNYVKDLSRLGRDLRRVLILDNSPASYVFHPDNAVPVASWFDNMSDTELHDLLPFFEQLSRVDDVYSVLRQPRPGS
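Assay system: SCP-1 catalytic fragment, aa 76-261 | Buffer or medium: Tris acetate buffer pH 5.5 with MgCl2 and Tween-20 | Compound: One concentration, 20 µM, with 1.0% DMSO | Also added: Phospho 17-mer peptide substrate | Signal: Absorbance at 630 nm | Incubation: 45 min enzyme reaction at room temperature | Measure: % inhibition of SCP-1 phosphate liberation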
The depositor's hits bear a star; / = no result given.

SMILES | DNMT1 block | LMPTP inh | SUMO1 PPI mod | GRK2 aptamer HTS | STEP block | Scp1 inh
COc1ccc(NC(=O)CN2C(=O)/C(=C3\SC(=S)N(CCC(=O)O)C3=O)c3ccccc32)cc1 | 3.3 | 85.6* | 0.9 | 0.0 | 20.2 | 96.6*
Cc1ccc(-c2csc(C(O)c3ccc(F)c(F)c3)n2)cc1C (stereo unspecified) | 0.0 | 2.9 | -1.2 | / | -0.8 | /
O=C(O)CCCNC(=O)/C=C/c1ccco1 | 87.8* | 4.5 | -1.1 | 26.0 | 3.6 | 72.5*
N#Cc1c(NC(=O)C2CC=CCC2C(=O)O)sc2c1CCCCCC2 (stereo unspecified) | 16.2 | -0.5 | 2.5 | 73.0* | 2.5 | 34.5
COc1cc(/C=C2\SC(=O)N(c3cccc(Cl)c3)C2=O)cc([N+](=O)[O-])c1O | 70.5* | 82.2* | 2.3 | / | 97.6* | 56.2*
Cc1ccc(C(=O)N/N=C\c2ccccc2[N+](=O)[O-])cn1 | -0.3 | -0.7 | -22.9 | / | -1.3 | -6.6
COc1ccc(Cc2nc3ccc(C(=O)NC(C)c4cn(C)nc4C)cc3o2)cc1 (stereo unspecified) | 0.2 | -0.6 | -1.6 | 0.0 | -2.9 | -3.1
COc1ccc2nc(Cl)c(C=O)c(N3CCOCC3)c2c1 | 5.8 | -2.5 | -19.0 | / | 5.6 | /
CCOC(=O)C1=C(C)N=c2s/c(=C/c3ccc(OCC(=O)O)cc3)c(=O)n2C1c1ccc(SC)cc1 (stereo unspecified) | 38.7 | 48.4 | 27.2 | 4.0 | 85.1* | /
CN(C)c1ccc(N=Nc2ccc(S(N)(=O)=O)cc2)cc1 | 8.8 | 53.0* | 4.5 | 0.0 | 93.9* | 26.0
CC(=O)Nc1cccc(/C(C)=N/NC(=O)c2cccc(S(=O)(=O)N3CCCC3)c2)c1 | 3.9 | -0.7 | -5.2 | / | 1.3 | /
CCc1ccc(C(O)c2ncc(-c3ccccc3OC)[nH]2)cc1 (stereo unspecified) | -2.5 | -1.1 | 0.0 | / | 0.9 | /
C/C(=N\Nc1nc(C)cc(C)n1)c1ccc(N2CCOCC2)cc1 | -1.9 | -0.5 | -9.6 | 2.0 | -0.2 | -3.0
Cc1cccc(C)c1N1CCN(C(c2cc3ccccc3o2)c2nnnn2C(C)(C)C)CC1 (stereo unspecified) | / | 3.8 | -1.4 | / | / | /
Cc1ccccc1Cn1cc(NC(=O)c2cc3nc(-c4ccco4)cc(C(F)(F)F)n3n2)cn1 | -10.2 | 3.1 | 1.9 | 1.0 | -0.9 | -7.9
Oc1c(C(Nc2nc3ccccc3s2)c2ccco2)ccc2cccnc12 (stereo unspecified) | -9.3 | 3.6 | 49.5* | 0.0 | -0.7 | -4.5
CC(C)C(NC(=O)OCc1ccccc1)C(=O)OCC(=O)NCc1ccco1 (stereo unspecified) | 29.9 | 1.0 | 3.0 | 0.0 | 0.4 | 28.3
Cc1cc2cc(CNC(=O)COc3ccccc3)ccc2n1C | 7.9 | 31.9 | -32.1 | 23.0 | 0.3 | -10.6
N#C/C(=C\c1ccncc1)c1nc2ccccc2[nH]1 | -3.1 | -0.5 | -12.9 | / | 1.0 | -8.4
O=C(CCC(=O)Nc1ccc(F)cc1)N/N=C/c1cc([N+](=O)[O-])ccc1O | -0.7 | -0.8 | -15.8 | 0.0 | -0.9 | 6.5
CN1OC[C@@H]2CN(Cc3ccccc3)[C@H](c3ccc(-n4ccnc4)cc3)C[C@@H]21 | 4.0 | 0.9 | -1.1 | / | 1.8 | /
Cc1cccc(NS(=O)(=O)Cc2ccccc2)n1 | -1.9 | -1.4 | -1.7 | 0.0 | 0.8 | -4.8
COc1ccccc1OCCSc1nc2ccccc2n1CCC(=O)O | 9.8 | -1.4 | 9.1 | 4.0 | -1.0 | 8.9
CC(C)(C)NC(=O)C(c1ccc(-c2ccccc2)cc1)N(C[C@H]1CC[C@@H]([C@@H]2CC[C@H](CO)O2)O1)C(=O)c1ccccc1F (stereo partly specified) | 0.3 | 1.7 | 2.1 | 9.0 | 2.0 | -1.3
c1ccc(-c2nc(NCc3cccnc3)c3ccccc3n2)cc1 | -2.9 | 57.5* | 5.6 | 3.0 | 0.6 | -4.4
SMILES | DNMT1 block | LMPTP inh | SUMO1 PPI mod | GRK2 aptamer HTS | STEP block | Scp1 inh
CCc1ccc(Nc2n[n+](-c3ccccc3)c(-c3ccc(N(CC)CC)cc3)s2)cc1 | 67.7* | 4.2 | -70.6 | 0.0 | -5.2 | 9.3
O=S(=O)(NCC(O)COCc1ccco1)c1cccs1 (stereo unspecified) | 7.8 | -0.5 | 1.8 | 21.0 | 2.2 | 64.6*
Cc1cc(C)cc(NC(=O)NN2C(C)CCCC2C)c1 (stereo unspecified) | 2.4 | 0.7 | 54.4* | 100.0* | -0.2 | -3.0
O=C1N/C(=C/c2cccn2-c2ccc(F)cc2)C(=O)N1Cc1ccccc1 | 5.4 | 0.2 | -2.7 | 0.0 | 1.5 | -1.5
Cc1ccc2oc(-c3ccc(NC(=O)c4ccncc4)cc3O)nc2c1 | 33.9 | 3.7 | -4.9 | 0.0 | -1.1 | 4.6
O=c1cc(CN2CCN(Cc3ccccc3)CC2)c2ccc(O)c(O)c2o1 | 4.1 | 55.3* | -8.7 | 4.0 | 4.2 | 28.9
CC(C)NC(=O)C1(C)CSCC(=O)N1Cc1ccco1 (stereo unspecified) | / | -0.2 | -1.4 | / | / | /
O=C(NCCN1CCN(c2cccc(Cl)c2)CC1)c1ccc(CSc2nc3ccncc3[nH]2)cc1 | -10.6 | 83.4* | 4.6 | 0.0 | 0.6 | -0.8
O=C(O)C1=CC(=C(c2ccc(O)c(C(=O)O)c2)c2ccc(O)c(C(=O)O)c2)C=CC1=O | / | / | / | 99.0* | / | /
Fc1ccccc1-c1nc(NC2CCCC2)c2ccccc2n1 | 1.1 | 69.6* | 0.3 | 1.0 | -1.9 | -1.6
N#Cc1c(NC(=O)c2ccccc2Cl)n(Cc2ccccc2)c2nc3ccccc3nc12 | 53.6* | 12.3 | 56.5* | 0.0 | 1.1 | -0.9
O=C1c2c(O)cccc2Cc2cccc(O)c21 | 94.8* | 29.9 | 2.0 | 3.0 | 10.4 | -10.0
CNC(CC(C)C)C(=O)NC1C(=O)NC(CC(N)=O)C(=O)NC2C(=O)NC3C(=O)NC(C(=O)NC(C(=O)O)c4cc(O)cc(O)c4-c4cc3ccc4O)C(O)c3ccc(c(Cl)c3)Oc3cc2cc(c3OC2OC(CO)C(O)C(O)C2OC2CC(C)(N)C(O)C(C)O2)Oc2ccc(cc2Cl)C1O (stereo unspecified) | -2.4 | 0.4 | 50.8* | 0.0 | -0.9 | -3.5
COc1ccccc1CNC(=O)COC(=O)c1cnccn1 | 0.4 | -1.0 | -1.5 | 0.0 | 1.6 | 43.0
NC(=S)Cc1nc(-c2ccccc2)cs1 | 50.4* | 0.0 | -1.7 | 2.0 | 4.1 | 4.0
COc1ccc2c(c1OC)C(=O)OC2C1c2c(cc3c(c2OC)OCO3)CCN1C (stereo unspecified) | 0.1 | -1.3 | -3.2 | 2.0 | -0.8 | -1.2
Oc1cccc(/C=N/Nc2nn3cnnc3c3ccccc23)c1 | -0.1 | 7.1 | 84.0* | 3.0 | -3.2 | -0.8
COc1ccc(-c2ccc(CN3C(C)C(=O)N(Cc4cn(CCC5OCCO5)nn4)CCS3(=O)=O)cc2)cc1 (stereo unspecified) | 15.8 | 3.0 | 10.1 | / | 2.1 | /
CCOC(=O)C1=CCN(S(=O)(=O)c2ccc(C)cc2)C1c1ccc(CC)cc1 (stereo unspecified) | -4.8 | 3.2 | 0.5 | / | 3.1 | /
O=C(O)c1ccccc1NS(=O)(=O)c1ccc(N/N=C/c2cccc(O)c2O)c([N+](=O)[O-])c1 | 10.8 | 69.4* | 37.3 | / | 33.9 | 88.5*
CCOc1cc(/C=N/Nc2ccc(S(=O)(=O)Nc3ccccc3C(=O)O)cc2[N+](=O)[O-])cc(Cl)c1O | -19.2 | 24.0 | 66.3* | / | 3.2 | /
NC(=O)CC(NC(=O)c1ccc(Br)cc1)c1ccc(N2CCN(c3ccccn3)CC2)c([N+](=O)[O-])c1 (stereo unspecified) | -3.3 | 0.0 | -13.3 | 0.0 | 2.4 | -2.3
